Series [1] concerns Trypanosoma brucei rhodesiense. In words: Trypanocidal activity against bloodstream form of Trypanosoma brucei rhodesiense STIB900 infected in NMRI mouse assessed as mean survival days at 5 mg/kg, ip qd administered for 4 days. The series is classed as functional. The method, boiled down:
(§1)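 Mice infected with T. b. rhodesiense STIB900 (acute model) dosed once daily for 4 consecutive days, ip (diamidines) or oral (prodrugs). Cure means survival to 60 days post infection without parasitemia relapse. Mean survival days post infection are averaged over all mice, with cured mice counted as >60 days.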

Series [2] concerns Trypanosoma brucei rhodesiense. As to the kind of experiment: Trypanocidal activity against bloodstream form of Trypanosoma brucei rhodesiense STIB900 infected in NMRI mouse assessed as decrease in parasitemia at 5 mg/kg, ip qd administered for 4 days measured once per week until 60 days by microscopic analysis. The series is classed as functional, organism-based. Also noted: dose 5 mg/kg. The method, boiled down:
(§2)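 Mice infected with T. b. rhodesiense STIB900 received one dose daily for 4 consecutive days, 4 mice per group. Diamidines were given intraperitoneally and prodrugs orally. The primary endpoint was cures per group: a mouse counted as cured if it survived 60 days post-infection without parasitemia relapse.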

In series [3] the test system is Trypanosoma brucei rhodesiense. As to the kind of experiment: Trypanocidal activity against bloodstream form of Trypanosoma brucei rhodesiense STIB900 infected in NMRI mouse assessed as mean parasitemia relapse day at 5 mg/kg, ip qd administered for 4 days. The conditions noted are these: route intraperitoneal. The format is functional. The method, boiled down:
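Mice infected with STIB900 received 4 consecutive daily intraperitoneal doses, 4 mice per group. The secondary endpoint was mean relapse day post-infection, which separates weaker compounds; mice surviving 60 days without parasitemia relapse were scored as cured.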

The test system of series [4] is Trypanosoma brucei rhodesiense. In words: Trypanocidal activity against bloodstream form of Trypanosoma brucei rhodesiense STIB900 infected in NMRI mouse assessed as decrease in parasitemia at 25 mg/kg, po qd administered for 4 days measured once per week until 60 days by microscopic analysis. The format is functional, organism-based. More on the design: dose 25 mg/kg. The method in brief: as §2

For series [5], the system named is Trypanosoma brucei rhodesiense. As to the kind of experiment: Trypanocidal activity against bloodstream form of Trypanosoma brucei rhodesiense STIB900 infected in NMRI mouse assessed as mean survival days at 25 mg/kg, po qd administered for 4 days. The format is functional. The method, boiled down: as §1
Series [6] in a line: Selectivity index, ratio of IC50 for rat L6 cells to IC50 for Trypanosoma brucei rhodesiense STIB900. The format is toxicity, cell-based. The conditions noted are these: read-out: Ratio IC50. The method, boiled down: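 Ratio of IC50 in L6 rat myoblast cytotoxicity assay to IC50 against T. b. rhodesiense STIB900; each IC50 is the mean of two independent assays.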
Another series concerns Plasmodium falciparum. As to the kind of experiment: Antiplasmodial activity against chloroquine/pyrimethamine-resistant Plasmodium falciparum K1 infected in human red blood cells assessed as [3H]-hypoxanthine incorporation incubated for 48 hrs prior to [3H]-hypoxanthine addition measured after 24 hrs by liquid scintillation counting analysis. The series is classed as functional, organism-based.

The nature of series [7]: Selectivity index, ratio of IC50 for rat L6 cells to IC50 for chloroquine/pyrimethamine-resistant Plasmodium falciparum K1 infected in human red blood cells. The format is toxicity, cell-based. The conditions noted are these: read-out: Ratio IC50. The method in brief:
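Ratio of IC50 in L6 rat myoblast cytotoxicity assay to IC50 against P. falciparum K1; each IC50 is the mean of two independent assays.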

A further series deals with L6. In words: Cytotoxicity against rat L6 cells assessed as cell viability after 70 hrs by Alamar blue assay. The series is classed as cell-based. The conditions noted are these: L6, 70 h. On the technique in general: Alamar Blue is a resazurin reagent that responds to reducing activity.
Series [8] deals with Trypanosoma brucei rhodesiense. As to the kind of experiment: Antitrypanosomal activity against Trypanosoma brucei rhodesiense STIB900 assessed as growth inhibition after 70 hrs by Alamar blue assay. The series is classed as functional, organism-based. The conditions noted are these: STIB900, 70 h.

The structures appear in SMILES notation. pIC50: −log10 of the molar value. Calls of active or inactive are those of the source. The rule behind the calls is not given here.

`Cl.Cl.Cl.N=C(N)c1ccc(-c2cc(-c3cc(C(=N)N)ccc3Cl)no2)cc1`: the MSD result in series [1] was “inactive”. Moreover, in series [2], the result was inactive. Also, in series [3], the Time was 7.75 days.
As to `COc1cc(/C(N)=N/O)ccc1-c1cc(-c2ccc(/C(N)=N/O)cc2OC)on1.Cl.Cl`, the result in series [4] was inactive. Besides, the MSD in series [5] amounted to 12 days.
Taken in the same sequence, the figures for `CO/N=C(\N)c1ccc(-c2cc(-c3cccc(/C(N)=N/OC)c3)on2)cc1.Cl.Cl` were “inactive” and 31.25 days.
Consider `Cl.Cl.N=C(N)c1ccc(-c2cc(-c3cc(C(=N)N)ccc3[N+](=O)[O-])no2)cc1`, for which the MSD in [1] (route intraperitoneal) is 29.75 days. Further, the result in series [2] was inactive. Besides, the Time in [3] was 17 days.
In the case of `CO/N=C(\N)c1ccc(-c2cc(-c3ccc(/C(N)=N/OC)cc3OC)no2)cc1.Cl.Cl`, the result in series [4] was inactive. For the same molecule, the MSD in series [5] is 27 days.
With `Cl.Cl.N=C(N)c1cccc(-c2cc(-c3ccc(C(=N)N)cc3[N+](=O)[O-])on2)c1`, the MSD result in [1] was “inactive”. The result in [2] was inactive. Moreover, the Time in series [3] was 12.25 days.
Turning to `COc1cc(/C(N)=N/O)ccc1-c1cc(-c2cccc(/C(N)=N/O)c2)no1.Cl.Cl`, the outcome in series [4] was inactive. Further, the MSD in [5] was 8 days.
As to `Cl.Cl.Cl.N/C(=N\O)c1cccc(-c2cc(-c3ccc(/C(N)=N/O)cc3Cl)on2)c1`, the outcome in series [4] was inactive. The MSD in series [5] is 8.5 days.
For the molecule `COc1cc(C(=N)N)ccc1-c1cc(-c2cccc(C(=N)N)c2)on1.Cl.Cl`, in series [1], the MSD entry is “inactive”. Also, the outcome in [2] was inactive. For the same molecule, the Time in series [3] came out at 36.25 days.
`CO/N=C(\N)c1ccc(-c2cc(-c3cc(/C(N)=N/OC)ccc3[N+](=O)[O-])no2)cc1.Cl.Cl`: the result in series [4] was inactive. In addition, the MSD in [5] was found to be 13.5 days.
As to `Cl.N=C(N)c1cncc(-c2cc(-c3ccc(C(=N)N)nc3)no2)c1`, the selectivity ratio in series [6] is 111; in series [7], 440. In addition, the MSD in [1] (route intraperitoneal) is more than 60 days. Moreover, the Time in [3] stood at 60 days. Moreover, the figures for the negative-log IC50 (pIC50) (with Plasmodium falciparum; with L6; in series [8]) were 8.32, 5.68 and 7.72, respectively.
As to `CO/N=C(\N)c1ccc(-c2cc(-c3ccc(/C(N)=N/OC)cc3OC)on2)cc1.Cl.Cl`, the result in series [4] was inactive. The MSD in [5] is 15.75 days.
Taken in the same sequence, the figures for `Cl.Cl.N/C(=N\O)c1ccc(-c2cc(-c3cc(/C(N)=N/O)ccc3[N+](=O)[O-])no2)cc1` were “inactive” and 7.25 days.
Consider `COc1cc(/C(N)=N/O)ccc1-c1cc(-c2ccc(/C(N)=N/O)cc2)no1.Cl.Cl`, for which, in [4], the result was inactive. Also, the MSD in series [5] worked out at 26.25 days.
Taken in the same sequence, the figures for `COc1c(/C(N)=N/O)cccc1-c1cc(-c2cccc(/C(N)=N/O)c2OC)on1.Cl.Cl` were “inactive” and 6 days.
Turning to `Cl.Cl.Cl.N=C(N)c1ccc(-c2cc(-c3cc(C(=N)N)ccc3Cl)on2)cc1`, the MSD result in series [1] was “inactive”. The result in series [2] was inactive. Further, the Time in series [3] is 8.75 days.
For the molecule `Cl.Cl.N=C(N)c1ccc(-c2cc(-c3ccc(C(=N)N)nc3)on2)cn1`, the selectivity ratio in series [6] was 398; in series [7] it was 6650. Also, the Time in series [3] was determined as 24 days. Further, the pIC50 (commonly the IC50 on a negative log10 scale, so that one unit is a factor of ten) was 9.40 in the series on Plasmodium falciparum, 5.61 in the series with L6 and 8.21 in series [8].
Regarding `COc1c(/C(N)=N/O)cccc1-c1cc(-c2ccc(/C(N)=N/O)cc2)no1.Cl.Cl`, the outcome in [4] was inactive. Also, the MSD in [5] is 25.75 days.
Taken in the same sequence, the figures for `CO/N=C(\N)c1ccc(-c2cc(-c3ccc(/C(N)=N/OC)cc3Cl)on2)cc1.Cl.Cl.Cl` were “inactive” and 39 days.
`COc1cc(C(=N)N)ccc1-c1cc(-c2cccc(C(=N)N)c2)no1.Cl.Cl`: the MSD entry in [1] was “inactive”. Also, the result in series [2] was inactive. In series [3], the Time is 18 days.
Take `Cl.Cl.N=C(N)c1ccc(-c2cc(-c3cncc(C(=N)N)c3)no2)cc1`: the selectivity ratio in series [6] was 270; in [7], 1170. In addition, in [3], the Time amounted to 15 days. For the same molecule, the pIC50 was 8.43 with Plasmodium falciparum, 5.36 in the series on L6 and 7.80 in series [8].
For `COc1cc(/C(N)=N/O)ccc1-c1cc(-c2cccc(/C(N)=N/O)c2)on1.Cl.Cl`, the outcome in series [4] was inactive. The MSD in [5] is 17.5 days.
Take `Cl.Cl.N=C(N)c1ccc(-c2cc(-c3ccc(C(=N)N)nc3)no2)cc1`: the results for the selectivity ratio in series [6] and in series [7] were 423 and 6330, respectively. Further, the Time in series [3] worked out at 25.7 days. Besides, the pIC50 with Plasmodium falciparum was 9.40; with L6 it was 5.60; in series [8] it was 8.23.
Regarding `Cl.Cl.N=C(N)c1cccc(-c2cc(-c3ccc(C(=N)N)cc3[N+](=O)[O-])no2)c1`, in series [1], the MSD entry is “inactive”. For the same molecule, the outcome in series [2] was inactive. Moreover, the Time in series [3] was found to be 13 days.
With `COc1ccc(C(=N)N)cc1-c1cc(-c2cc(C(=N)N)ccc2OC)on1.Cl.Cl`, in [1] (route intraperitoneal), the MSD is more than 50 days. The outcome in series [2] was inactive. Besides, in series [3], the Time turned out to be 26 days.
As for `COc1ccc(C(=N)N)cc1-c1cc(-c2cccc(C(=N)N)c2)no1.Cl.Cl`, the MSD result in series [1] is “inactive”. Further, in series [3], the Time amounted to 22.3 days.
Turning to `Cl.Cl.N=C(N)c1ccc(-c2cc(-c3cccc(C(=N)N)c3)on2)nc1`, the results for the selectivity ratio in [6] and in [7] were 8900 and 17400, respectively. Further, the MSD in series [1] (route intraperitoneal) was more than 60 days. In [3], the Time amounted to 53 days. The pIC50 in the series on Plasmodium falciparum is 8.15; with L6 it was 3.92; in [8] it was 7.87.
Consider `Cl.Cl.N=C(N)c1ccc(-c2cc(-c3cc(C(=N)N)ccn3)no2)cc1`, for which the selectivity ratio in series [6] was 1350; in [7], 14200. Also, in [2], the outcome was inactive. The Time in [3] was 15.5 days. The results for the pIC50 (in the series on Plasmodium falciparum; with L6; in series [8]) were 8.30, 4.15 and 7.28, respectively.
`COc1ccc(/C(N)=N/O)cc1-c1cc(-c2ccc(/C(N)=N/O)cc2)on1.Cl.Cl`: in series [4], the result was inactive. In [5], the MSD was 18.25 days.
For the molecule `Cl.Cl.N=C(N)c1cncc(-c2cc(-c3ccc(C(=N)N)nc3)on2)c1`, the selectivity ratio in series [6] was determined as 206; in series [7] it was 1400. In addition, in series [2], the result was inactive. Further, the Time in [3] was found to be 25.25 days. Besides, the pIC50 is 8.46 with Plasmodium falciparum, 5.31 in the series with L6 and 7.62 in [8].
Turning to `Cl.Cl.N/C(=N\O)c1cccc(-c2cc(-c3cccc(/C(N)=N/O)c3)on2)c1`, the result in [4] was inactive. Further, the MSD in [5] worked out at 7.5 days.
Taken in the same sequence, the figures for `CO/N=C(\N)c1cccc(-c2cc(-c3ccc(/C(N)=N/OC)cc3OC)on2)c1.Cl.Cl` were “inactive” and 7.25 days.

(Values after ChEMBL document CHEMBL3102749, “Antiprotozoal activity of dicationic 3,5-diphenylisoxazoles, their prodrugs and aza-analogues” (Bioorg Med Chem, 2014).)
